Experimental findings from ChEMBL document CHEMBL1136410, “Design, synthesis, and biological evaluation of angiogenesis inhibitors: aromatic enone and dienone analogues of curcumin” (2003) are described below.

What is called inhibition is the drop in the measured response relative to a control, in per cent. Read a high inhibition as strong suppression.

The nature of experiment [1]: In vitro percent inhibition of […] murine endothelial cell proliferation garnered from C57BL/6 mice infected with ectotropic virus at 6 ug/mL. The experiment is classed as functional. The note with it: Mus musculus. The essentials: (§1)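 SVR cells (C57BL/6 murine endothelial cells immortalized with SV40 large T and activated H-ras) plated at 10,000/well on gelatinized wells. Grown 24 h at 37 °C, 10% CO2, in 5% DMEM. Medium then replaced with fresh 5% DMEM containing 3 or 6 µg/mL compound (from 1 mg/mL DMSO stocks) for 72 h. Surviving trypsinized cells Coulter-counted; percent inhibition versus DMSO control.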

The nature of experiment [2]: In vitro percent inhibition of […] murine endothelial cell proliferation garnered from C57BL/6 mice infected with ectotropic virus at 3 ug/mL. Format: functional. The note with it: Mus musculus. The method in brief:
as §1

Regarding `Cc1ccc(C(=O)/C=C/c2c(Cl)cccc2Cl)cc1`, the inhibition at 6 µg/mL in experiment [1] stood at 98.1%. Further, testing at 3 µg/mL in experiment [2] gave an inhibition of 98.2%.

Consider `O=C(/C=C/c1c(Cl)cccc1Cl)c1ccccc1`, for which the inhibition at 6 µg/mL in experiment [1] worked out at 97.5%. For the same compound, the inhibition at 3 µg/mL in experiment [2] came to 92.9%.

Turning to `O=C(/C=C/c1ccccc1)c1ccc2ccccc2c1`, the inhibition at 6 µg/mL in experiment [1] was found to be 94.7%. At 3 µg/mL the inhibition in experiment [2] was 92.2%.

On to `O=C(/C=C/c1ccccc1)/C=C/c1ccccc1`, for which the inhibition at 6 µg/mL in experiment [1] came out at 97.7%. The compound further registered an inhibition at 3 µg/mL in experiment [2] of 96.6%.

The compound `O=C1/C(=C/c2ccccn2)CCC/C1=C\c1ccccn1` registered an inhibition at 6 µg/mL in experiment [1] of 96.7%. The same compound came in with an inhibition at 3 µg/mL in experiment [2] of 92.9%.

Turning to `O=C(/C=C/c1c(Cl)cccc1Cl)/C=C/c1c(Cl)cccc1Cl`, at 6 µg/mL the inhibition in experiment [1] was 90.4%. In experiment [2], the inhibition at 3 µg/mL amounted to 87.1%.

The compound `O=C1/C(=C/c2ccccc2)CCC/C1=C\c1ccccc1` [2,6-DIBENZYLIDENECYCLOHEXANONE] had an inhibition at 6 µg/mL in experiment [1] of 97.7%. 3 µg/mL produced 94.4% inhibition in experiment [2].

Take `O=C(/C=C/c1ccccc1)c1ccccc1` [CHALCONE]: testing at 6 µg/mL in experiment [1] gave an inhibition of 94.4%. In addition, the inhibition at 3 µg/mL in experiment [2] was 92.8%.

With `COc1cc(/C=C2\CCC/C(=C\c3ccc(O)c(OC)c3)C2=O)ccc1O` [CYCLOVALONE], in experiment [1], the inhibition at 6 µg/mL came out at 96%. In experiment [2], 3 µg/mL produced 90.1% inhibition.

In turn, `O=C(/C=C/c1ccccn1)c1ccccc1` [WR-190433] registered an inhibition at 6 µg/mL in experiment [1] of 96.9%. In experiment [2], the inhibition at 3 µg/mL is 89.1%.
